According to ChEMBL document CHEMBL3124814, “Synthesis and Anti-HCV Activity of 4-Hydroxyamino α-Pyranone Carboxamide Analogues” (ACS Med Chem Lett, 2014):

Tests used:
[1] = (§1) Selectivity index, ratio of CC50 for human HuH7 cells to EC50 for HCV1b; design: species or system Huh-7
How it was run: (§2)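 Ratio of CC50 (WST-8 viable cell reduction) to EC50 (luciferase inhibition), both from LucNeo#2 replicon cells treated 3 days with compound in G418-free medium.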

[2] = Cytotoxicity against human HuH7 cells expressing luciferase reporter gene after 3 days by WST-8 assay; format: cell-based, Huh-7
How it was run: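 LucNeo#2 subgenomic replicon cells, 50,000 cells/mL, pre-incubated 24 h in DMEM/10% FBS/antibiotics/1 mg/mL G418, then exposed 3 days to various compound concentrations without G418.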

[3] = system: Hepatitis C virus; test: Antiviral activity against HCV1b infected in human HuH7 cells expressing luciferase reporter gene assessed as reduction of luciferase activity after 3 days; format: functional, organism-based, Hepacivirus hominis; settings: genotype 1b, Huh-7, 72 h
How it was run: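 Subgenomic HCV replicon cells with luciferase reporter (LucNeo#2), 50,000 cells/mL in DMEM + 10% FBS, antibiotics, 1 mg/mL G418 for 24 h; then 3 days with various compound concentrations in fresh medium lacking G418. Cells PBS-washed, lysed, luciferase read by luminometer; EC50 as concentration giving 50% inhibition of luciferase activity.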

[4] = system: Huh-7; test: as §1; how it was run: as §2
[5] = Cytotoxicity against human NNC2 cells assessed as GAPDH RNA level; format: cell-based
How it was run: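 NNC#2 full-genome replicon cells, 30,000 cells/mL, 24 h in DMEM/10% FBS/1 mg/mL G418, then 3 days with various concentrations without G418. GAPDH RNA, as cell-viability index, measured by real-time PCR simultaneously with HCV RNA; CC50 derived.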

[6] = system: Hepatitis C virus; test: Antiviral activity against HCV1b infected in human NNC2 cells assessed as inhibition of viral RNA replication after 3 days by RT-PCR analysis; format: functional, organism-based, Hepacivirus hominis; settings: genotype 1b, NNC2, 72 h
How it was run: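 Full-genome HCV RNA replicon cells (NNC#2), 30,000 cells/mL, held 24 h in DMEM + 10% FBS + 1 mg/mL G418, then 3 days in fresh G418-free medium with various concentrations.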

Compound: Cc1ccc(-c2cc(NO)c(C(=O)Nc3ccccc3)c(=O)o2)cc1
- Ratio CC50/EC50 [1]: 13.8
- CC50 at 72 h [2]: > 20000 nM
- EC50 [3]: 1450 nM

Compound: O=C(NCCO)c1c(NO)cc(-c2ccc(Cl)cc2)oc1=O
- Ratio CC50/EC50 [1]: 5
- CC50 at 72 h [2]: > 20000 nM
- EC50 [3]: 4000 nM

Compound: COc1ccc(-c2cc(NO)c(C(=O)NCCO)c(=O)o2)cc1
- Ratio CC50/EC50 [1]: 14.2
- CC50 at 72 h [2]: > 20000 nM
- EC50 [3]: 1410 nM

Compound: CCC[C@H](NC(=O)[C@@H]1[C@H]2CCC[C@H]2CN1C(=O)[C@@H](NC(=O)[C@@H](NC(=O)c1cnccn1)C1CCCCC1)C(C)(C)C)C(=O)C(=O)NC1CC1 [TELAPREVIR]
- Ratio CC50/EC50 [4]: 44.4
- CC50 at 72 h [2]: > 20000 nM
- EC50 [3]: 450 nM

Compound: O=C(Nc1ccccc1)c1c(NO)cc(-c2ccc(Cl)cc2)oc1=O
- Ratio CC50/EC50 [1]: 19.6
- CC50 at 72 h [2]: 11000 nM
- EC50 [3]: 560 nM

Compound: O=C(NCc1ccccc1)c1c(NO)cc(-c2ccc(F)cc2)oc1=O
- Ratio CC50/EC50 [1]: 16.9
- CC50 at 72 h [2]: > 20000 nM
- EC50 [3]: 1180 nM

Compound: CNC(=O)c1c(NO)cc(-c2ccccc2)oc1=O
- Ratio CC50/EC50 [1]: 33.3
- CC50 at 72 h [2]: > 20000 nM
- EC50 [3]: 600 nM

Compound: O=C(NCCCO)c1c(NO)cc(-c2ccccc2)oc1=O
- Ratio CC50/EC50 [1]: 44.4
- CC50 at 72 h [2]: > 20000 nM
- EC50 [3]: 450 nM

Compound: O=C(NCCO)c1c(NO)cc(-c2ccccc2)oc1=O
- Ratio CC50/EC50 [1]: 13.5
- CC50 at 72 h [2]: > 20000 nM
- EC50 [3]: 1480 nM

Compound: CNC(=O)c1c(NO)cc(-c2ccc(OC)cc2)oc1=O
- Ratio CC50/EC50 [1]: 28.6
- CC50 at 72 h [2]: > 20000 nM
- EC50 [3]: 700 nM

Compound: O=C(NCc1ccccc1)c1c(NO)cc(-c2ccc(Cl)cc2)oc1=O
- Ratio CC50/EC50 [1]: 29.4
- CC50 at 72 h [2]: > 20000 nM
- EC50 [3]: 680 nM

Compound: Cc1ccc(NC(=O)c2c(NO)cc(-c3ccc(Cl)cc3)oc2=O)cc1
- Ratio CC50/EC50 [1]: 14
- CC50 at 72 h [2]: > 20000 nM
- EC50 [3]: 1430 nM

Compound: Cc1ccc(-c2cc(NO)c(C(=O)NCCO)c(=O)o2)cc1
- Ratio CC50/EC50 [1]: 7.7
- CC50 at 72 h [2]: > 20000 nM
- EC50 [3]: 2580 nM

Compound: CCNC(=O)c1c(NO)cc(-c2ccccc2)oc1=O
- Ratio CC50/EC50 [1]: 20
- CC50 at 72 h [2]: > 20000 nM
- EC50 [3]: 1000 nM

Compound: COC(=O)CNC(=O)c1c(NO)cc(-c2ccc(Cl)cc2)oc1=O
- Ratio CC50/EC50 [1]: 6.5
- CC50 at 72 h [2]: > 20000 nM
- EC50 [3]: 3060 nM

Compound: O=C(Nc1ccc(Cl)cc1)c1c(NO)cc(-c2ccccc2)oc1=O
- Ratio CC50/EC50 [1]: 50
- CC50 at 72 h [2]: > 20000 nM
- EC50 [3]: 400 nM

Compound: CNC(=O)c1c(-c2ccc(F)cc2)oc2cc(N(CCO)S(C)(=O)=O)c(C3CC3)cc12 [NESBUVIR]
- Ratio CC50/EC50 [1]: 57.1
- CC50 at 72 h [2]: > 20000 nM
- EC50 [3]: 350 nM

Compound: COc1ccc(-c2cc(NO)c(C(=O)Nc3ccccc3)c(=O)o2)cc1
- Ratio CC50/EC50 [1]: 28.9
- CC50 at 72 h [2]: 16200 nM
- EC50 [3]: 560 nM

Compound: O=C(Nc1ccccc1)c1c(NO)cc(-c2ccccc2)oc1=O
- Ratio CC50/EC50 [1]: 33.1
- CC50 at 72 h [2]: 11600 nM
- EC50 [3]: 350 nM

Compound: CNC(=O)c1c(NO)cc(-c2ccc(C)cc2)oc1=O
- Ratio CC50/EC50 [1]: 14.1
- CC50 at 72 h [2]: > 20000 nM
- EC50 [3]: 1420 nM

Compound: O=C(NCCO)c1c(NO)cc(-c2ccc(F)cc2)oc1=O
- Ratio CC50/EC50 [1]: 6.7
- CC50 at 72 h [2]: > 20000 nM
- EC50 [3]: 2980 nM

Compound: CNC(=O)c1c(NO)cc(-c2ccc(F)cc2)oc1=O
- Ratio CC50/EC50 [1]: 11.4
- CC50 at 72 h [2]: > 20000 nM
- EC50 [3]: 1750 nM

Compound: O=C(Nc1ccc(O)cc1)c1c(NO)cc(-c2ccccc2)oc1=O
- Ratio CC50/EC50 [1]: 20
- CC50 at 72 h [2]: > 20000 nM
- EC50 [3]: 1000 nM

Compound: CCCNC(=O)c1c(NO)cc(-c2ccccc2)oc1=O
- Ratio CC50/EC50 [1]: 44.4
- CC50 at 72 h [2]: > 20000 nM
- EC50 [3]: 450 nM

Compound: CNC(=O)c1c(NO)cc(-c2ccc(Cl)cc2)oc1=O
- Ratio CC50/EC50 [1]: 25.6
- CC50 at 72 h [2]: > 20000 nM
- EC50 [3]: 780 nM

Compound: Cc1ccc(NC(=O)c2c(NO)cc(-c3ccccc3)oc2=O)cc1
- Ratio CC50/EC50 [1]: 111.1
- CC50 at 72 h [2]: > 20000 nM
- CC50 [5]: > 10000 nM
- EC50 [6]: 77 nM
- EC90 [6]: 450 nM
- EC50 [3]: 180 nM

Compound: CC(C)NC(=O)c1c(NO)cc(-c2ccccc2)oc1=O
- Ratio CC50/EC50 [1]: 44.4
- CC50 at 72 h [2]: > 20000 nM
- EC50 [3]: 450 nM

Compound: O=C(Nc1ccc(Br)cc1)c1c(NO)cc(-c2ccccc2)oc1=O
- Ratio CC50/EC50 [1]: 66.7
- CC50 at 72 h [2]: > 20000 nM
- EC50 [3]: 300 nM

Compound: COC(=O)CNC(=O)c1c(NO)cc(-c2ccc(OC)cc2)oc1=O
- Ratio CC50/EC50 [1]: 6.7
- CC50 at 72 h [2]: > 20000 nM
- EC50 [3]: 2960 nM

Compound: O=C(Nc1ccccc1)c1c(NO)cc(-c2ccc(F)cc2)oc1=O
- Ratio CC50/EC50 [1]: 9.7
- CC50 at 72 h [2]: 10300 nM
- EC50 [3]: 1060 nM

Compound: Cc1cccc(NC(=O)c2c(NO)cc(-c3ccccc3)oc2=O)c1
- Ratio CC50/EC50 [1]: 74.1
- CC50 at 72 h [2]: > 20000 nM
- EC50 [3]: 270 nM

Compound: COc1ccc(-c2cc(NO)c(C(=O)NCc3ccccc3)c(=O)o2)cc1
- Ratio CC50/EC50 [1]: 35.1
- CC50 at 72 h [2]: > 20000 nM
- EC50 [3]: 570 nM

Compound: Cc1ccc(NC(=O)c2c(NO)cc(-c3ccc(C)cc3)oc2=O)cc1
- Ratio CC50/EC50 [1]: 43.5
- CC50 at 72 h [2]: > 20000 nM
- EC50 [3]: 460 nM

Compound: COC(=O)CNC(=O)c1c(NO)cc(-c2ccccc2)oc1=O
- Ratio CC50/EC50 [1]: 10.9
- CC50 at 72 h [2]: > 20000 nM
- EC50 [3]: 1840 nM

Compound: COc1ccc(-c2cc(NO)c(C(=O)Nc3ccc(C)cc3)c(=O)o2)cc1
- Ratio CC50/EC50 [1]: 12.5
- CC50 at 72 h [2]: > 20000 nM
- EC50 [3]: 1600 nM

Compound: COC(=O)c1ccc(NC(=O)c2c(NO)cc(-c3ccccc3)oc2=O)cc1
- Ratio CC50/EC50 [1]: 60.6
- CC50 at 72 h [2]: > 20000 nM
- EC50 [3]: 330 nM

Compound: COC(=O)CNC(=O)c1c(NO)cc(-c2ccc(C)cc2)oc1=O
- Ratio CC50/EC50 [1]: 5
- CC50 at 72 h [2]: > 20000 nM
- EC50 [3]: 3990 nM

Compound: Cc1ccccc1NC(=O)c1c(NO)cc(-c2ccccc2)oc1=O
- Ratio CC50/EC50 [1]: 37
- CC50 at 72 h [2]: > 20000 nM
- EC50 [3]: 540 nM

Compound: O=C(NCc1ccccc1)c1c(NO)cc(-c2ccccc2)oc1=O
- Ratio CC50/EC50 [1]: 69
- CC50 at 72 h [2]: > 20000 nM
- EC50 [3]: 290 nM

Compound: COC(=O)CNC(=O)c1c(NO)cc(-c2ccc(F)cc2)oc1=O
- Ratio CC50/EC50 [1]: 10.3
- CC50 at 72 h [2]: > 20000 nM
- EC50 [3]: 1930 nM

Compound: Cc1ccc(NC(=O)c2c(NO)cc(-c3ccc(F)cc3)oc2=O)cc1
- Ratio CC50/EC50 [1]: 10.2
- CC50 at 72 h [2]: > 20000 nM
- EC50 [3]: 1950 nM

Compound: COc1ccc(NC(=O)c2c(NO)cc(-c3ccccc3)oc2=O)cc1
- Ratio CC50/EC50 [1]: 117.6
- CC50 at 72 h [2]: > 20000 nM
- EC50 [3]: 170 nM

Compound: O=C(Nc1ccc(F)cc1)c1c(NO)cc(-c2ccccc2)oc1=O
- Ratio CC50/EC50 [1]: 62.5
- CC50 at 72 h [2]: > 20000 nM
- EC50 [3]: 320 nM

Compound: Cc1ccc(-c2cc(NO)c(C(=O)NCc3ccccc3)c(=O)o2)cc1
- Ratio CC50/EC50 [1]: 21.9
- CC50 at 72 h [2]: > 20000 nM
- EC50 [3]: 910 nM
